Screening results deposited in PubChem by Broad Institute.
DENV2 CPE rescue = DENV2-induced cell death inhibition; DENV2-infected cells, cytopathic effect rescue, plate reader; CPE inhibition, % at 9.99 µM; 1.7% of 350,000 active; AID 651640; in the data active means CPE inhibition above about 20%, passing the limit was not always enough; inconclusive means no clear call, values can overlap the other calls; tested in BHK-21 cells;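 further: 0% = median of neutral control wells and 100% = median of positive control wells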
XiGFP reactiv = activators of X-chromosome reactivation in mouse fibroblasts | XiGFP mouse fibroblasts, % GFP-positive cells imaging, 3 d; cells co-treated with 5-aza-dC sensitizer; scaled so ellipticine positive control = 100% | activation, % at 7.58 µM | 0.055% of 360,000 active;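 active means mean normalized replicate activation at least 10% and every replicate at or above 10%; inconclusive means only one of the two criteria met; inactive means mean below 10% and not all replicates reach 10%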;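 further: 0% = median of on-plate neutral control wells and 100% = ellipticine 6 µM median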
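Material: XiGFP fibroblasts, SV40-immortalized; Buffer or medium: DMEM containing 5-aza-dC; Compound dosing: single point; Times: 3 days compound exposure.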
SIRT5 block = blocks human SIRT5 desuccinylation of peptide. Purified SirT5, succinyl-peptide AMC, trypsin-coupled fluorescence. 1.1% of 330,000 active. AID 652115. inhibition, % at 15 µM; in the data active means inhibition above about 15%; inconclusive means no clear call, values can overlap the other calls
Target sequence (Q9NXA8 whole entry, looked up): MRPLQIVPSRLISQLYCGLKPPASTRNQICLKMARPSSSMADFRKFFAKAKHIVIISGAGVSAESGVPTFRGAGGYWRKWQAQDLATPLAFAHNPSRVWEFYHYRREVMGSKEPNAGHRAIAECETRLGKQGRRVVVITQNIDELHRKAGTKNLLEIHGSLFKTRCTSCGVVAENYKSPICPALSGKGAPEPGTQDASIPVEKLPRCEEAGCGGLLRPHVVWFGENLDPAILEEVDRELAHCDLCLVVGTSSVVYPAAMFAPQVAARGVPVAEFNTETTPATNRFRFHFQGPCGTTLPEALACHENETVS
FN deposition inh = fibronectin deposition inhibition. AH1F fibroblasts, Alexa488-fibronectin deposition fluorescence, overnight. 0.086% of 350,000 active. inhibition, % at 12.6 µM. AID 743247;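 active means mean inhibition across replicates of 30% or more, regardless of how many single replicates reach that level; inconclusive means mean under 30% yet at least half of replicates reach 30%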;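 further: positive control wells lacked labelled fibronectin entirely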
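Measured by – fluorescence 485/525 nm · System – AH1F fibroblast monolayer, labelled fibronectin deposition · Amount – 10000 cells per well · Buffer or medium – serum-reduced DMEM (2% serum) · Doses – single dose, pinned · Also added – fluorescent fibronectin at 24 nM final · Schedule – 1 h cell attachment, overnight exposure to compound and label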
ARNT-TACC3 inh = ARNT/TACC3 interaction disruption; AlphaScreen His-ARNT PAS-B/GST-TACC3 binding, luminescence; TACC3 fragment carries E629A point mutation; 0.66% of 390,000 active; inhibition, % at 9.99 µM; AID 623870;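 active means mean inhibition of replicates at least 50% and at least half of replicates each reaching 50%; inconclusive means half or more replicates reach 50% but mean below 50%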;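 further: 0% = complete ARNT plus TACC3 wells and 100% = ARNT alone without TACC3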
FGF22 binding = FGF22 (human) thermal shift binding; Q9HCT0; recombinant FGF22 thermal shift, SYPRO orange fluorescence; percent of sucrose octasulfate shift, DMSO zero; activity (Tm shift, normalised), % at 9.99 µM; 1.5% of 340,000 active;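 active means mean Tm shift, scaled 0 neutral to 100 positive control, at about 1.3% or above, every replicate too, limit read from the data; inconclusive means no clear call, values can overlap the other calls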
Target sequence (Q9HCT0 whole entry, looked up): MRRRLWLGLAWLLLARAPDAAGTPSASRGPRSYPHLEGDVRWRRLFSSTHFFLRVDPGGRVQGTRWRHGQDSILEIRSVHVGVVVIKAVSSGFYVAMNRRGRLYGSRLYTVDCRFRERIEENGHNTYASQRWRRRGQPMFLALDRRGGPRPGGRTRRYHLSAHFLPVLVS
Starred values were filed as active, the others as inactive; ? = inconclusive; . = not tested or not shown; ! = a repeat was not active. The list is not random: actives were taken first. Their share in the collection is about 3.8%.

SMILES	DENV2 CPE rescue	XiGFP reactiv	SIRT5 block	FN deposition inh	ARNT-TACC3 inh	FGF22 binding
Cc1cccc2c1-c1sc(C(=O)Nc3ccccc3N3CCN(C)CC3)cc1CO2	-2.1	-0.1	-0.7	5.4	45.1*	-0.1
Cc1ccc(C(=O)OCC(=O)NCc2ccco2)s1	.	0.0	-4.6	-1.9	-2.2	44.1*
CCCOc1ccc(C(=O)Nc2ccc(CN3CCOCC3)cc2)cc1	7.6	?	8.7	-2.7	-5.5	-0.2
Nc1nc(NCc2ccccc2)nc(NCc2ccccc2)c1[N+](=O)[O-]	.	0.0	.	-5.1	12.9	.
C/C=C/c1ccc([C@@H]2[C@H](CO)N(C(=O)C3CCCC3)C23CN(C(=O)NC(C)C)C3)cc1	-7.1	0.2	2.0	11.6	.	.
CCc1nc2ccc(C(=O)N3CCN(C(C)=O)CC3)cn2c1N(C)C(=O)c1cccc(OC)c1	5.7	-0.1	-2.5	-5.2	.	-0.1
COc1ccc(C#Cc2ccc3c(c2)[C@H]2[C@H](CCN2C(=O)NC(C)C)[C@H](CO)N3C)cc1	-2.7	0.0	3.9	2.3	-1.2	0.3
Cc1ccc(S(=O)(=O)N(C)C[C@@H]2Oc3ccc(NC(=O)C4CC4)cc3C(=O)N([C@H](C)CO)C[C@H]2C)cc1	13.9	-0.8	-4.7	-9.2	-5.7	0.0
O=C(C1CCCC1)N1CC(=O)N2[C@H](CO)[C@@H](c3ccc(C#CC4CCCC4)cc3)[C@H]2C1	5.8	0.0	0.2	.	.	.
CN(Cc1nccs1)C(=O)c1ccc(OC2CCN(Cc3ccccn3)CC2)cc1	41.8*	0.5	-4.0	2.5	5.0	0.0
COc1ccc(C(C)(NC(C)=O)c2nc(-c3cccc(F)c3)cs2)cc1 (configuration not stated)	28.6*	0.0	.	.	.	0.0
Cn1c(-c2ccccc2)c[n+]2c1-c1ccccc1C2	-2.2	0.0	-2.4	-10.4	-9.7	44.7*
O=S(=O)(NCc1ccccc1)c1ccc(F)cc1Br	-2.0	-0.1	-2.3	6.3	-6.4	-0.4
COc1ccc(N2C(=O)CC(N(CCc3ccccc3)C(=O)/C=C/C(=O)O)C2=O)cc1 (configuration not stated)	-2.7	0.2	-6.0	-9.8	-1.6	0.0
C[C@@H]1CCCCO[C@H](CN(C)Cc2ccc(C(F)(F)F)cc2)[C@H](C)CN([C@@H](C)CO)C(=O)c2cc(NC(=O)CCC(F)(F)F)ccc2O1	-2.7	-0.5	5.4	.	0.0	-0.3
Cc1noc(C)c1NC(=O)N[C@@H]1CC[C@H](CC(=O)N2CCN(C)CC2)O[C@@H]1CO	-3.0	0.0	3.2	-1.2	15.8	0.0
CC[n+]1c(/C=C2/C=C(C)CC(C)C2)sc2ccccc21 (configuration not stated)	10.6	0.2	-3.4	-7.6	-0.1	-0.2
C[C@H](CO)N1C[C@H](C)[C@@H](CN(C)C(=O)c2ccccn2)Oc2ncc(-c3ccccc3F)cc2C1=O	20.8*	-1.2	0.3	-7.6	-3.3	0.1
C[C@H]1CN([C@@H](C)CO)C(=O)c2cccc(NC(=O)NC3CCCCC3)c2O[C@H]1CN(C)Cc1ccc(C(=O)O)cc1	4.2	0.1	2.7	.	24.1	-0.3
CO[C@H]1CN(C)C(=O)c2ccc(NS(C)(=O)=O)cc2OC[C@H](C)N(C(=O)C2CCOCC2)C[C@@H]1C	-8.4	0.0	-0.4	8.4	-3.1	0.1
COc1ccc(NC(=O)Nc2cccc3c2O[C@@H](CN(C)Cc2ccc(Oc4ccccc4)cc2)[C@@H](C)CN([C@H](C)CO)C3=O)cc1	-2.4	0.8	-0.7	.	11.2	-1.0
Cc1cc(OCC(O)CNC(C)c2ccccc2)ccc1C(C)C (configuration not stated)	39.2*	0.1	-0.1	-1.6	1.2	-0.1
O=[N+]([O-])c1ccc(C2=NN(c3ccccc3)C(c3ccco3)C2)cc1 (configuration not stated)	-0.1	86.0*	-2.5	-50.8	-5.0	-0.1
C[C@@H]1CN([C@@H](C)CO)C(=O)c2cccc(NC(=O)c3ccc(-c4nccs4)cc3)c2O[C@H]1CN(C)Cc1ccccc1	5.4	0.1	5.9	.	8.3	-0.5
COc1ccc(S(=O)(=O)Nc2ccc3c(c2)CC(=O)N([C@H](C)CO)C[C@H](C)[C@@H](CN(C)S(=O)(=O)c2ccc(F)cc2)O3)cc1	0.3	0.0	.	.	0.9	0.2
SMILES	DENV2 CPE rescue	XiGFP reactiv	SIRT5 block	FN deposition inh	ARNT-TACC3 inh	FGF22 binding
COC(=O)C1=C(C)N(Cc2ccco2)C(=O)N[C@@H]1c1ccco1	59.5*	0.1	2.5	10.7	1.8	-0.1
C[C@H]1CN([C@@H](C)CO)C(=O)Cc2cc(NC(=O)Nc3ccc(F)cc3)ccc2O[C@H]1CN(C)S(=O)(=O)c1ccc(Cl)cc1	43.3*	0.0	3.5	.	13.4	0.1
COCC(=O)Nc1ccc2c(c1)[C@@H]1C[C@H](CC(=O)NC3CCCCC3)O[C@H](CO)[C@@H]1O2	56.0*	0.1	0.8	0.5	-9.0	0.3
COc1ccccc1NC(=O)CSc1ccc2nnc(-c3ccccn3)n2n1	-6.8	-0.1	-1.0	0.9	19.2	0.1
COc1ccc(S(=O)(=O)Nc2ccc3c(c2)C(=O)N([C@H](C)CO)C[C@H](C)[C@@H](CN(C)S(=O)(=O)c2ccccc2)OCCCC[C@H](C)O3)cc1	-1.0	0.4	13.6	.	.	.
O=C(Nc1ccc(S(=O)(=O)N2CCCC2)cc1)N1c2ccccc2Sc2ccccc21	2.0	.	-0.2	.	-16.0	2.3*
COCC(=O)N1CCCCN2[C@@H](CO)[C@@H](c3ccc(C#Cc4ccccc4)cc3)[C@@H]2C1	9.0	0.0	-1.5	.	-1.6	0.2
COc1ccc(NC(=O)C(OC(=O)c2cnc(C)cn2)c2ccccc2)cc1Cl (configuration not stated)	74.5*	0.1	-2.2	.	-0.2	0.1
C[C@@H]1CN([C@@H](C)CO)C(=O)Cc2cc(NC(=O)c3ccncc3)ccc2O[C@H]1CN(C)Cc1ccc(Cl)c(Cl)c1	-2.6	-0.1	9.0	.	47.8*	0.1
C[C@H]1CN([C@@H](C)CO)C(=O)c2cc(NS(=O)(=O)c3ccc(Cl)cc3)ccc2O[C@@H]1CN(C)Cc1ccccc1	-8.8	-1.4	3.5	.	-3.4	0.0
C[C@@H]1CN([C@@H](C)CO)C(=O)CCCn2cc(nn2)CO[C@H]1CN(C)C(=O)Nc1cccc2ccccc12	90.9*!	0.0	3.1	1.3	2.6	-0.3
COCC#Cc1ccc2c(c1)O[C@H](CN(C)Cc1ccccc1F)[C@@H](C)CN([C@@H](C)CO)S2(=O)=O	6.1	-0.5	8.7	.	1.0	-0.4
COc1ccc2ccccc2c1C1CC(=O)N2CN(Cc3ccco3)CSC2=C1C#N (configuration not stated)	-2.5	0.0	0.8	-0.4	3.9	-0.1
COCCNC(=O)C1(C)CCN(C(=O)c2ccc3sccc3c2)C1 (configuration not stated)	53.7*	0.0	.	2.1	.	0.1
COc1ccc(S(=O)(=O)N2CCOCC2)cc1NC(=O)[C@@H]1CCCN1C(=O)c1cccs1	3.8	0.0	-2.6	-6.1	1.1	43.2*
COC(=O)c1cc(NC(=O)CSc2nnc(N)s2)ccc1Cl	-3.9	0.0	2.4	1.8	4.7	0.1
C[C@H]1O[C@@H](n2cc(F)c(=O)[nH]c2=O)[C@H](O)[C@@H]1O	7.1	0.0	-0.7	-9.7	-0.6	-0.2
O=C1C(=Cc2ccccn2)CCc2ccccc21	38.1*	-0.2	-1.9	.	.	0.1
